Article PMC4926610 (Journal of natural products, 2016)
“Also recorded” adds a separate entry of the source.

Experiments:
p97 (wt-p97) = p97 (wt-p97) (Homo sapiens, UniProt P55072); test: Malachite green assay for p97 ATPase activity; type: biochemical
How it was run: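 Hydrolysis started with 2.0 mM ATP at 37 °C. Aliquots taken at 2, 4, 6, 8 and 10 min were quenched in malachite green/ammonium molybdate/HCl/Tween 20 reagent. IC50 was taken from dose–response curves.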

chaperonin GroEL = chaperonin GroEL (Escherichia coli, UniProt P0A6F5); test: Malachite green ATPase assay, GroEL; type: biochemical
[1] = molecular target: type I AAA+ chaperone ClpX (Escherichia coli, UniProt P0A6H1); test: Malachite green ATPase assay, ClpX; type: biochemical
p97-cys0 = p97-cys0 (Homo sapiens, UniProt P55072); test: Malachite green ATPase assay, cysteineless p97; type: biochemical; conditions: Figure 6A
[2] = tested on: HEK293 cells stably expressing Ub^G76 VGFP; test: Ub^G76 VGFP ubiquitin fusion degradation; type: cell-based, human; conditions: 10.0, 20.0 and 50.0 μM
How it was run: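 Stable reporter HEK293 lines seeded at 2 × 10^6 cells in phenol-red free DMEM plus 10% FBS, grown 18 h at 37 °C under 5% CO2. Then treated with 10.0, 20.0 or 50.0 μM test compound (0.1% final DMSO). DMSO 0.1% negative control and MG132 10.0 μM positive control were included. GFP-positive cells counted by flow cytometry: 488 nm excitation, 530/30 emission, 10 000 events gated on FSC/SSC.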

p97 = p97 (Homo sapiens, UniProt P55072); type: biochemical; conditions: 100.0 μM compound, 1.0 μM p97, 6 h at 21 °C, then dialysis; Figure 6B
How it was run: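 Dialysed into assay buffer, fresh buffer 3 times every 2 h. ATPase started with 2.0 mM ATP; aliquots every 10 min up to 1 h into malachite green, citrate-quenched, OD660 converted to phosphate via standard curve, plotted against time.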

p97-C209A = p97-C209A (Homo sapiens, UniProt P55072, C209A); test: biochemical
[3] = molecular target: N-ethylmaleimide sensitive factor (NSF) (Homo sapiens, UniProt P46459); test: Malachite green ATPase assay, NSF; type: biochemical
[4] = isolated from Rhodotorula glutinis T-110; cited from earlier work

Chain of p97 (P55072 whole entry): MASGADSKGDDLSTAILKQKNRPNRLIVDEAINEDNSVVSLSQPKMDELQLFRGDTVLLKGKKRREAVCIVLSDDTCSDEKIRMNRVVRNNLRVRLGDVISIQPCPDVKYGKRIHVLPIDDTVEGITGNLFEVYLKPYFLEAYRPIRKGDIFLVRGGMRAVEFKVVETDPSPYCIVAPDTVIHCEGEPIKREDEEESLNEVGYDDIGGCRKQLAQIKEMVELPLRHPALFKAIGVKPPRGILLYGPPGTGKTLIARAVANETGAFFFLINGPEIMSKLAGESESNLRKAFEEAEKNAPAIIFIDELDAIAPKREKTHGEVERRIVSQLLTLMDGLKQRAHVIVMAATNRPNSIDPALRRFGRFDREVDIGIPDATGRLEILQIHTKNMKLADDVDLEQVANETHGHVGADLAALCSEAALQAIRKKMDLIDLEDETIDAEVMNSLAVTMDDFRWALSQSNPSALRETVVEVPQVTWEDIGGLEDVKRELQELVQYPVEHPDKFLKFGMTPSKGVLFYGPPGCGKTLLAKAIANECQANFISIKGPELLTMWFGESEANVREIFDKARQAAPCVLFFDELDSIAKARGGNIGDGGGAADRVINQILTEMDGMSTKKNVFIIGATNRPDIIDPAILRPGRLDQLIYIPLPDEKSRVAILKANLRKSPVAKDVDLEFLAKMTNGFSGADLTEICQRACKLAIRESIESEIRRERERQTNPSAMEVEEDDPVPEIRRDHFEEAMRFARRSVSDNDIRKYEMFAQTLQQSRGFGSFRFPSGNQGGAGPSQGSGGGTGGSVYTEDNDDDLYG
Chain of p97 (wt-p97) (P55072 whole entry): as above
Chain of N-ethylmaleimide sensitive factor (NSF) (P46459 whole entry, species assumed): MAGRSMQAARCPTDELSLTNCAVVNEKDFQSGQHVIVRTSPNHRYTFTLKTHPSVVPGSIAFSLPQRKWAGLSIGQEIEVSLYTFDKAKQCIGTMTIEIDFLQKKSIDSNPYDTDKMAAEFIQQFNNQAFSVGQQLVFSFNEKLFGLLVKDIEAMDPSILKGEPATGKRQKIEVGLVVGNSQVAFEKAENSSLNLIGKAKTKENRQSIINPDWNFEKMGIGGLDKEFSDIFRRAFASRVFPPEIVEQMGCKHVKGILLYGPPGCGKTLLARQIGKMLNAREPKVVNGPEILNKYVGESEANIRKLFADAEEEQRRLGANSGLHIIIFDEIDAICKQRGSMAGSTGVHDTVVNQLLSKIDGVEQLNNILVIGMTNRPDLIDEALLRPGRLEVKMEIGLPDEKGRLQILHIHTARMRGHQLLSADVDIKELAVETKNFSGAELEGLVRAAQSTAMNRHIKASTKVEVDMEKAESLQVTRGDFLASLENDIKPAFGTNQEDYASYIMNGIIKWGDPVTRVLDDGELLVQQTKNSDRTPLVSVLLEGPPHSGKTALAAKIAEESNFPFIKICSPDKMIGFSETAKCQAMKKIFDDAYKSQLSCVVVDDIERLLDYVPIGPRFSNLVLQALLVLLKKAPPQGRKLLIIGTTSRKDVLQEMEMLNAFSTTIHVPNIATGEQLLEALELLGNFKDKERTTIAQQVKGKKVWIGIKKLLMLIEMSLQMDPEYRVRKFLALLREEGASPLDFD
Chain of p97-C209A (P55072 whole entry C209A): as the sequence (P55072 whole entry) above, with C209A counted along it
Chain of chaperonin GroEL (P0A6F5 whole entry): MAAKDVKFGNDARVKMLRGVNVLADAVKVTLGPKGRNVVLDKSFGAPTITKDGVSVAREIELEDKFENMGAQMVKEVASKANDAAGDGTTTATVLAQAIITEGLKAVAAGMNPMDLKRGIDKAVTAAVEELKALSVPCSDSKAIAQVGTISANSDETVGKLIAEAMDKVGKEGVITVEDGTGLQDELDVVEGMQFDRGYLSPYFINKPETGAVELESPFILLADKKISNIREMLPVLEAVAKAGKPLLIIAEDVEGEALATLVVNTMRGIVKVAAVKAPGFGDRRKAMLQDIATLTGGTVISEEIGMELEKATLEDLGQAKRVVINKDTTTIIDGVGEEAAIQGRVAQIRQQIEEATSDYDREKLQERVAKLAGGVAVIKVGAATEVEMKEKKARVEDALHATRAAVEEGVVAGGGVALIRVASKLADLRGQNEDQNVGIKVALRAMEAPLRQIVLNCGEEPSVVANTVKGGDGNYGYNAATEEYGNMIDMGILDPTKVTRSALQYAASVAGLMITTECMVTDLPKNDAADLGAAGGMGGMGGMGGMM
Chain of p97-cys0 (P55072 2-806): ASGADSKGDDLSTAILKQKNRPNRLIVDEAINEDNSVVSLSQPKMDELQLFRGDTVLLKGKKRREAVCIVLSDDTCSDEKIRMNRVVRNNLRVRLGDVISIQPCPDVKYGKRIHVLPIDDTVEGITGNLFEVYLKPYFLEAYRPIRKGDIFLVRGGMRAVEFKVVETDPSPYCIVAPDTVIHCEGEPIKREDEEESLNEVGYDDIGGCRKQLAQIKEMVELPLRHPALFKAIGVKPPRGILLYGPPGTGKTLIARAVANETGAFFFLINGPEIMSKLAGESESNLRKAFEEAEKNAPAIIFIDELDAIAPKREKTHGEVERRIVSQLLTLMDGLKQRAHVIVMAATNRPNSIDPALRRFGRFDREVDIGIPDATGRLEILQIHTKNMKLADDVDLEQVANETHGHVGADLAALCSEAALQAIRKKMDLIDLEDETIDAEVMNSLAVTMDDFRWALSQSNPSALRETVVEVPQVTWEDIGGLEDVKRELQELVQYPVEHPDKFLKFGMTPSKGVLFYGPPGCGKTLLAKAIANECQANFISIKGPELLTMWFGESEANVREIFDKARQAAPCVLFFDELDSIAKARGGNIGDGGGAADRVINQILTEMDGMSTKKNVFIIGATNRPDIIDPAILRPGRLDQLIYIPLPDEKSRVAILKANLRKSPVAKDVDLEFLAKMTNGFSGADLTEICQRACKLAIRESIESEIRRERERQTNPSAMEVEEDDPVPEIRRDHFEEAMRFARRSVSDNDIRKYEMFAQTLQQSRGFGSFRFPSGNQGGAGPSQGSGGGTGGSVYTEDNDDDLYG
Chain of type I AAA+ chaperone ClpX (P0A6H1 whole entry): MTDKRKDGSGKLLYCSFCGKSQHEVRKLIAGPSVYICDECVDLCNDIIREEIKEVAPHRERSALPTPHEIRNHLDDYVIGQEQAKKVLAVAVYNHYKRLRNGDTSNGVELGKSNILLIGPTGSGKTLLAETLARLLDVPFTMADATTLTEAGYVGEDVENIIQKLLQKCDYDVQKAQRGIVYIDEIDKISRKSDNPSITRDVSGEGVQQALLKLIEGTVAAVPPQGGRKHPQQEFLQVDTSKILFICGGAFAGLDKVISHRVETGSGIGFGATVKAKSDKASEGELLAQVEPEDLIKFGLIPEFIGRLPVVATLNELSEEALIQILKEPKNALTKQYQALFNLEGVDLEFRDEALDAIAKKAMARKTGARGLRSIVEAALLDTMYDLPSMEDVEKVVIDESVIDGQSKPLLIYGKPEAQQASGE

With `C=C1OC(=O)C2(C1=O)[C@H](/C=C/C=C/CCC)C=C[C@@H](O)[C@@H]2O` (mixture of isomers) [compound 2, oxaspirol B] the “effect of ATP concentration on IC50 of p97 inhibition” value (p97 (wt-p97); data not shown) was “no effect”, the “p97 ATPase inhibitory activity (in words)” value (p97 (wt-p97); malachite green-based ATPase assay) was “moderate; also recorded: showed activity” and the IC50 (chaperonin GroEL) was over 200 µM. For the same compound, the IC50 [1] was over 200 µM, the “activity against cysteine-less p97 variant Cys0 (in words)” value (p97-cys0) was “no activity” and the “rescue of Ub^G76 VGFP reporter (number of GFP positive cells by FACS)” value [2] was “dose-dependent inhibition of GFP fluorescence loss; also recorded: rescued in the presence of 2 in a dose-dependent manner”. For the same compound, the “inhibition of p97 ATPase after extensive dialysis (reversibility)” value (p97) was “No inhibition of p97 was evident after extensive dialysis; also recorded: p97 ATPase activity is restored”, the IC50 (p97-C209A) was 18 ± 4.7 µM and the IC50 [3] was over 200 µM.
With `C=C1OC(=O)[C@]2(C1=O)[C@H](/C=C/C=C/CCC)C=C[C@@H](OC(C)=O)[C@@H]2OC(C)=O` (single isomer, unassigned; isomer 5a) [5a, 9,10-Diacetyloxaspirol B Isomer 5a] the IC50 (p97 (wt-p97)) was over 200 µM.
With `C=C1OC(=O)[C@@]2(C1=O)[C@H](/C=C/C=C/CCC)C=C[C@@H](OC(C)=O)[C@@H]2OC(C)=O` (single isomer, unassigned; isomer 5b) [5b, 9,10-Diacetyloxaspirol B Isomer 5b] the IC50 (p97 (wt-p97)) was over 200 µM.
In the case of `CCCC=CC=C[C@@H]1C=C[C@@H](O)[C@H](O)[C@]12C(=O)OC(C)[C@@H]2O` (stereo partly drawn) [compound 1, (4R,5R,6R,9R,10R)-6-(hepta-1,3-dien)yl-4,9,10-trihydroxy-3-methyl-2-oxaspiro[4,5]dec-7-en-1-one], the “antibacterial activity (in words)” value [4] is given as “weakly active”.
For `C[C@H]1CCC/C=C/C(=O)c2c(O)cc(O)cc2CC(=O)O1` [dehydrocurvularin, reference compound], the “inhibition of p97 ATPase after extensive dialysis (reversibility)” value (p97) was “continued inhibition even after extensive dialysis”.
